Compound activity as filed in PubChem.
Shown are actives, neighbours in structure and some others; about 7.2% of the full set was active somewhere.
BAP1 inh = inhibitors of BAP1 deubiquitinase, primary screen, biochemical, Ub-AMC fluorescence, kinetic; recombinant BAP1, Ub-AMC hydrolysis fluorescence kinetic; hits give low values; calls only at 20 µM; hit rate 0.48% among 72,000; AID 436, 2006;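 active means activity remaining at or below 50% of control, provided the compound also passes the data quality filters; inactive means the rest, including low values that fail the filters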;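 further: 100% = DMSO wells rate and 0% = substrate alone blank rate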
DAT uptake mod = changed hDAT dopamine uptake under cocaine IC80, either direction, primary screen, cocaine antagonist project, cell-based, LLC-PK1 hDAT, [14C]-dopamine uptake, MLSMR. Sodium-dependent dopamine transporter (Homo sapiens), Q01959. LLC-PK1 hDAT cells, [14C]-dopamine uptake with cocaine IC80; actives deviate in either direction. B-score at 10 µM. hit rate 1.3% among 110,000. AID 449768, 2010;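 active means Z score or B-score, a plate-position-corrected score, falls beyond the plate's 99.7% confidence bounds, in either direction; inactive means both scores lie inside the 99.7% bounds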;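 further: scored against the spread of the other compound wells on the same plate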
D1 allo mod = D1 CRE-luciferase signal change, two-sided – cell-based, HEK293 D1, dopamine EC30, D1 allosteric modulator project, primary screen; B-score at 10 µM; D(1A) dopamine receptor (Homo sapiens), P21728; hit rate 5.9% among 58,000; AID 641, 2007; dopamine EC30 potentiation; actives deviate in either direction;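 active means luminescence count or its row- and column-corrected plate score outside the 99.7% band of the plate's sample wells, on either side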
M1 ag = M1 muscarinic receptor agonists, primary screen, CHO-M1 cells, Fluo-4 calcium, agonist mode; Muscarinic acetylcholine receptor M1; Fluo-4 calcium fluorescence; hits give high values; B-score at 10 µM; hit rate 3% among 64,000; AID 626, 2007;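 active means fluorescence rise, raw or as B-score row- and column-corrected plate score, outside the 99.7% band of its plate's samples, either direction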
M1 antagonist = antagonists of rat M1 muscarinic receptor; hit rate 3.4% among 64,000; CHO-M1 cells, Fluo-4 calcium, ACh EC80 antagonist mode; hits give low values; B-score at 10 µM; Muscarinic acetylcholine receptor M1 (Rattus norvegicus), P08482;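 active means calcium fluorescence response, raw or row-and-column corrected B-score, differing from the plate sample mean either way at a set confidence level, mostly lower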
Target sequence (P08482 whole entry, looked up): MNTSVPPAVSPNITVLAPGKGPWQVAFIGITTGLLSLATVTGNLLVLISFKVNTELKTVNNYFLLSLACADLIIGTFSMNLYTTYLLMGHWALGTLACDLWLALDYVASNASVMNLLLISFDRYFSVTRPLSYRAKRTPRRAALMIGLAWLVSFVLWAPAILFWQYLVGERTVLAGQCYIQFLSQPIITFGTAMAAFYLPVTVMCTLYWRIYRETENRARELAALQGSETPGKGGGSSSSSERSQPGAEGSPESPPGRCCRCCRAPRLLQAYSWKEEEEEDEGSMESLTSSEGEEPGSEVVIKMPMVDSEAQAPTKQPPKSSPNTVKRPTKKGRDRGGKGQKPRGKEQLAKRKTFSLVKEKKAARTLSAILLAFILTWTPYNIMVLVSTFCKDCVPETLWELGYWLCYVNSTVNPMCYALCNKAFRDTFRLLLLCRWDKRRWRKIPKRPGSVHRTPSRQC
HEK293 NFkB inh = inhibitors of PMA/ionomycin-induced NF-kB reporter, primary screen, antigen receptor NF-kB inhibitor project, cell-based, HEK-293 luciferase reporter, luminescence; hit rate 0.21% among 62,000; inhibition, % at 3 µM; HEK-293 NF-kB luciferase reporter;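 active means inhibition above the mean of all tested compounds plus 3 SD, cut at about 40% in these data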;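 further: 0% = stimulated DMSO wells and 100% = 10 µM reference inhibitor 5653914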
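Timing: 1 h pretreatment, 16 h stimulation, 37 °C; system: HEK-293 cells with stable firefly luciferase reporter driven by four HIV NF-kB elements; doses: 3 µM once, 0.30% DMSO; measured by: luciferase luminescence; control set: DMSO and 10 µM reference inhibitor; repeats: single test; reagent: PMA plus ionomycin mix as NF-kB-activating stimulus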
An asterisk follows results filed as active.

CCCOC(=O)C1=C(C)NC2=C(C(=O)CC(C)(C)C2)C1c1ccccc1 (stereo not given) was read as BAP1 inh inactive.
For CSc1nc2sc3c(c2c(=O)n1CCc1ccccc1)CCCC3 the results were BAP1 inh inactive.
Screening COc1ccccc1-c1nnc2sc(-c3ccc(N(C)C)cc3)nn12 returned BAP1 inh inactive, D1 allo mod 7.5*, M1 ag -0.17, M1 antagonist -0.77 and HEK293 NFkB inh 55*.
Screening Cc1cccc2cc(C#N)c(N3CCN(C)CC3)nc12 returned BAP1 inh inactive, DAT uptake mod 0.79, D1 allo mod -2.2*, M1 ag 1.2, M1 antagonist -0.066 and HEK293 NFkB inh 6.
For CCn1cc(S(=O)(=O)CC(=O)NC2CCCCC2)c2ccccc21 the results were DAT uptake mod -0.9, D1 allo mod 1.2, M1 ag 1.1, M1 antagonist 3.2* and HEK293 NFkB inh 10.
For CCOc1ccc(N2C(=O)CC(N3CCC(NC(=O)Nc4ccccc4)CC3)C2=O)cc1 (stereo not given) the results were BAP1 inh inactive, DAT uptake mod -2*, D1 allo mod -0.063, M1 ag -0.043, M1 antagonist 0.018 and HEK293 NFkB inh 4.
CCC1C(=O)C(C)(C)C(=O)OC1c1cccc([N+](=O)[O-])c1 (stereo not given) was read as BAP1 inh inactive.
CCOC(=O)COc1cc(=O)n(CC)c2ccccc12 was read as BAP1 inh inactive, DAT uptake mod 0.17, D1 allo mod 1.4, M1 ag 0.44, M1 antagonist 0.36 and HEK293 NFkB inh 26.
Screening Cc1cccc(NC(=O)c2cc3ccccc3o2)c1 returned BAP1 inh inactive, DAT uptake mod 0.65, D1 allo mod -2.2, M1 ag 0.18, M1 antagonist 0.64 and HEK293 NFkB inh -41.
Screening O=[N+]([O-])c1ccc(C2CC(c3ccc(Br)cc3)=Nc3ccccc3N2)cc1 (stereo not given) returned BAP1 inh inactive.
For CC(=O)Nc1nc2n(n1)C(c1ccc(Cl)cc1)C=C(C)N2 (stereo not given) the results were DAT uptake mod 1.6, D1 allo mod -0.19, M1 ag 1.1, M1 antagonist 1.9* and HEK293 NFkB inh -4.
Screening CC(=O)N1CCc2cc(NC(=O)c3ccc(C)cc3)ccc21 returned BAP1 inh inactive, DAT uptake mod -0.93, D1 allo mod -2.6*, M1 ag 0.48, M1 antagonist 1.6 and HEK293 NFkB inh -1.
Screening CC(=Nc1ccccc1)c1sc2ccccc2c1O returned DAT uptake mod 2.3*.
`COc1ccc(-c2n[nH]c(C)c2-c2ccc(Cl)cc2)c(O)c1` gave DAT uptake mod 0.26.
Cc1ccc(-n2c(SCC(N)=O)nc3c([nH]c4ccccc43)c2=O)cc1 was read as BAP1 inh inactive, DAT uptake mod -0.071, D1 allo mod -4.1*, M1 ag -0.076, M1 antagonist -0.6 and HEK293 NFkB inh -7.
`CC(C)Sc1nc2c(c(=O)[nH]c(=O)n2C)n1Cc1ccc(Cl)cc1` gave BAP1 inh inactive, DAT uptake mod -0.87, D1 allo mod 23*, M1 ag -0.049, M1 antagonist 0.63 and HEK293 NFkB inh 12.
For CCC(=O)Nc1cc2nn(-c3ccc(OC)cc3)nc2cc1C the results were DAT uptake mod -1.2, D1 allo mod -5*, M1 ag 0.16, M1 antagonist 0.43 and HEK293 NFkB inh -28.
For N#Cc1c(SCC(N)=O)nsc1SCc1ccc(Cl)cc1 the results were BAP1 inh inactive, DAT uptake mod -0.028, D1 allo mod -0.036, M1 ag 0.2 and M1 antagonist 0.041.
Screening CNc1nnc(Cl)c2ccccc12 returned BAP1 inh inactive.
